Source: ChEMBL document CHEMBL1132598, “Synthesis, corticotropin-releasing factor receptor binding affinity, and pharmacokinetic properties of triazolo-, imidazo-, and pyrrolopyrimidines and -pyridines” (J Med Chem, 1999)

Legend:
[1] = target: T1, Corticotropin-releasing factor receptor 1 (Homo sapiens, UniProt P34998); assay: Binding affinity to recombinant human Corticotropin releasing factor receptor 1 (hCRF1) expressed in 293EBNA cells; assay type: cell-based
T1 sequence (P34998 whole entry): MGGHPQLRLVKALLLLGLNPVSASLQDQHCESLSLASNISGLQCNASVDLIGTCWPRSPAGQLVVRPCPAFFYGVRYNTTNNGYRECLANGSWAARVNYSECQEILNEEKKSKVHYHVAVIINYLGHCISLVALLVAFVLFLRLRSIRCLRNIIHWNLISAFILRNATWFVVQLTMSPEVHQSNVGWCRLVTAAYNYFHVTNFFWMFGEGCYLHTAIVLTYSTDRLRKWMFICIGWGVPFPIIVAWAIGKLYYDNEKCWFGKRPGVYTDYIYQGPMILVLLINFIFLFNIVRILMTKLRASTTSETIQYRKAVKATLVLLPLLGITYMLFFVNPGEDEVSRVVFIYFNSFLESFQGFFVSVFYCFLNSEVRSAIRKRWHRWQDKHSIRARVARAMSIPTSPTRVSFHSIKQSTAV

[2] = Oral bioavailability in rat (dose 1 mg/kg); assay type: ADME, organism-based; settings: in vivo
Method in brief: (§1)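 Rats were given a single 1 mg/kg oral dose, as a 0.25% methylcellulose suspension or as a solution in EtOH/PG (20:80). Animals were sacrificed at 30 min and 1, 2, 4, 8 and 16 h, with blood collected into EDTA. Plasma was separated by centrifugation and extracted liquid–liquid. Analysis was by LC/MS/MS. Each value is a single determination or the average of two.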

[3] = The Peak plasma concentration was measured in rats after oral administration of 1 mg/kg dose; assay type: ADME, organism-based; set-up: dose 1 mg/kg, route oral; settings: rat; method in brief: as §1
Rattus norvegicus = assay: The Plasma area under the compound concentration -time curve was measured in rats after oral administration of 1 mg/kg dose; assay type: ADME, organism-based; set-up: dose 1 mg/kg, route oral; settings: in vivo; method in brief: as §1

SMILES	Ki [1]	other results
CCC(CC)Oc1nc(C)nc2c1ncn2-c1ccc(C(C)C)cc1Br	3.5 nM	
CCCCN(CC)c1nc(C)nc2c1c(C)c(C)n2-c1c(C)cc(C)cc1C [ANTALARMIN]	0.84 nM	
COCCN(CCOC)c1nc(C)nc2c1nnn2-c1c(Cl)cc(OC)cc1OC	21 nM	
COCC(Cc1ccccc1)Nc1nc(C)nc2c1nnn2-c1c(C)cc(C)cc1C (stereo unspecified)	27.7 nM	
COCCN(CCOC)c1nc(C)nc2c1ncn2-c1c(C)cc(C)cc1C	20.7 nM	
COCCN(CCOC)c1nc(C)nc2c1nc(C)n2-c1ccc(C(C)C)cc1Br	6.7 nM	
CCCCN(CC)c1nc(C)nc2c1ncn2-c1c(C)cc(C)cc1C	25 nM	
COCCN(CCOC)c1nc(C)nc2c1nnn2-c1c(C)cc(C)cc1C	24.1 nM	
CCCCN(CC)c1cc(C)nc2c1nc(C)n2-c1ccc(C(C)C)cc1Br	3.9 nM	
CCCCN(CC)c1nc(C)nc2c1nc(-c1ccccc1)n2-c1c(Cl)cc(OC)cc1OC	133 nM	
CCCCc1nc2c(N(CC)CCCC)nc(C)nc2n1-c1c(Cl)cc(OC)cc1OC	22 nM	
CCC(CO)Nc1nc(C)nc2c1c(C)c(C)n2-c1c(C)cc(C)cc1C (stereo unspecified)	27.3 nM	
CCCCN(CC)c1nc(C)nc2c1nc(C)n2-c1c(Cl)cc(OC)cc1OC	3.5 nM	
COCCN(CCOC)c1cc(C)nc2c1nc(C)n2-c1ccc(C(C)C)cc1Br	9.8 nM	
COCCN(CCOC)c1nc(C)nc2c1ncn2-c1c(Br)cc(OC)cc1OC	31.3 nM	
COCCN(CCOC)c1ncnc2c1nnn2-c1ccc(C(C)C)cc1Br	203 nM	
COCCN(CCOC)c1nc(C)nc2c1nnn2-c1c(Br)cc(OC)cc1N(C)C	48.2 nM	
CCCCN(CC)c1nc(C)nc2c1nnn2-c1c(C)cc(C)cc1C	27.5 nM	
COCCN(CCOC)c1cc(C)nc2c1nnn2-c1ccc(C(C)C)cc1S(C)(=O)=O	476 nM	
COCCN(CCOC)c1nc(C)nc2c1nnn2-c1ccc(N(C)C)cc1C(F)(F)F	23.5 nM	
CCCCN(CC)c1nc(C)nc2c1nnn2-c1ccc(N(C)C)cc1C(F)(F)F	15.4 nM	
COCCN(CCOC)c1nc(C)nc2c1nnn2-c1ccc(C(C)C)cc1	3920 nM	

SMILES	Ki [1]	other results
COCCN(CCOC)c1nc(C)nc2c1nnn2-c1ccc(Br)cc1Br	7.4 nM	
Cc1cc(C)c(-n2c(C)c(C)c3c(N4CCOCC4)nc(C)nc32)c(C)c1	201 nM	
CCCC(CCC)Nc1nc(C)nc2c1nnn2-c1c(C)cc(C)cc1C	4 nM	
CCC(COC)Nc1nc(C)nc2c1nnn2-c1c(C)cc(C)cc1C (stereo unspecified)	59.4 nM	
CCCCC(CC)Nc1nc(C)nc2c1nnn2-c1c(C)cc(C)cc1C (stereo unspecified)	7.6 nM	
CCCC(C)Nc1nc(C)nc2c1nnn2-c1c(C)cc(C)cc1C (stereo unspecified)	7.1 nM	
CCCCN(CC)c1nc(C)nc2c1nnn2-c1c(Br)cc(OC)cc1OC	3 nM	
COCCN(CCOC)c1nc(C)nc2c1nnn2-c1ccc(N(C)C)cc1Br	10.5 nM	
CCCCN(CC)c1nc(C)nc2c1ncn2-c1c(Cl)cc(OC)cc1OC	5.2 nM	
COCCN(CCOC)c1nc(C)nc2c1c(C)c(C)n2-c1c(C)cc(C)cc1C	7.1 nM	
CCC(CC)Nc1nc(C)nc2c1nnn2-c1c(C)cc(C)cc1C	5.7 nM	
COCCN(CCOC)c1nc(C)nc2c1nnn2-c1c(C)cc(C)nc1C	416 nM	
CCCCN(CC)c1nc(C)nc2c1c(C)cn2-c1c(C)cc(C)cc1C [CP-154526]	1.61 nM	
COCCN(CCOC)c1cc(C)nc2c1nnn2-c1ccc(C(C)C)cc1SC	4.7 nM	
CCCCN(CC)c1nc(C)nc2c1ncn2-c1c(Br)cc(OC)cc1OC	3.5 nM	
CCCCN(CC)c1nc(C)nc2c1nnn2-c1c(Cl)cc(OC)cc1OC	4.4 nM	
CCCCNc1nc(C)nc2c1c(C)c(C)n2-c1c(C)cc(C)cc1C	29 nM	
COCCN(CCOC)c1nc(C)nc2c1nnn2-c1c(Br)cc(OC)cc1OC	28.3 nM	
COCCN(CCOC)c1nc(C)nc2c1ncn2-c1ccc(C(C)C)cc1Br	5.9 nM	
CCN(CCOC)c1nc(C)nc2c1nnn2-c1c(C)cc(C)cc1C	20.7 nM	
COCCN(CCOC)c1nc(C)nc2c1nnn2-c1ccc(OC(F)(F)F)cc1Br	33.2 nM	

Further lines, with some results ahead:

Ki [1]	SMILES	other results
194 nM	Cc1nc(N2CCCC2)c2nnn(-c3ccc(C(C)C)cc3Br)c2n1	
287 nM	CCCCN(CC)c1ncnc2c1nnn2-c1ccc(C(C)C)cc1Br	
6.1 nM	CCCCN(CCCC)c1nc(C)nc2c1ncn2-c1ccc(C(C)C)cc1Br	
12.4 nM	CCN(CC)c1nc(C)nc2c1ncn2-c1ccc(C(C)C)cc1Br	
69.6 nM	CCCCNc1nc(C)nc2c1nnn2-c1ccc(C(C)C)cc1Br	
9.2 nM	CCN(CCOC)c1nc(C)nc2c1ncn2-c1ccc(C(C)C)cc1Br	
46 nM	Cc1nc(N2CCCCC2)c2nnn(-c3ccc(C(C)C)cc3Br)c2n1	
4.6 nM	COCCN(CC1CC1)c1nc(C)nc2c1nnn2-c1ccc(C(C)C)cc1Br	
19.4 nM	CCC(Nc1nc(C)nc2c1nnn2-c1ccc(C(C)C)cc1Br)C(=O)OC (stereo unspecified)	
33.7 nM	CCCCN(CC)c1nc(C)nc2c1nnn2-c1ccc(C(C)=O)cc1Br	
10.5 nM	CCN(CCOC)c1nc(C)nc2c1nnn2-c1ccc(C(C)C)cc1Br	
120 nM	Cc1nc(NC2CCCC2)c2nnn(-c3ccc(C(C)C)cc3Br)c2n1	
242 nM	COCCNc1nc(C)nc2c1nnn2-c1ccc(C(C)C)cc1Br	
7.1 nM	COCC(COC)Oc1nc(C)nc2c1nnn2-c1ccc(C(C)C)cc1Br	
66.9 nM	COCCCN(CCOC)c1nc(C)nc2c1nnn2-c1ccc(C(C)C)cc1Br	
8 nM	CCC(CCOC)Nc1nc(C)nc2c1ncn2-c1ccc(C(C)C)cc1Br (stereo unspecified)	bioavailability [2]: 7%; Cmax [3]: 19.9 nM; AUC T (Rattus norvegicus): 30 nM·h
3.6 nM	CCCC(CCC)Nc1nc(C)nc2c1ncn2-c1ccc(C(C)C)cc1Br	
3.1 nM	CCCCC(CC)Nc1nc(C)nc2c1nnn2-c1ccc(C(C)C)cc1Br (stereo unspecified)	
0.8 nM	CCCC(CCC)Nc1nc(C)nc2c1nnn2-c1ccc(Br)cc1Br	
3460 nM	Cc1nc(N(CCO)CCO)c2nnn(-c3ccc(C(C)C)cc3Br)c2n1	
25.3 nM	CCN(CC)c1nc(C)nc2c1nnn2-c1ccc(C(C)C)cc1Br	
2.9 nM	CCCCC(CC)Oc1nc(C)nc2c1ncn2-c1ccc(C(C)C)cc1Br (stereo unspecified)	
15.3 nM	COCCN(CCOC)c1nc(C)nc2c1nnn2-c1ccc(C(C)C)cc1SC	
4.4 nM	CCCC(CC)Nc1nc(C)nc2c1ncn2-c1ccc(C(C)C)cc1Br (stereo unspecified)	
11.2 nM	CCC(COC)N(C)c1nc(C)nc2c1nnn2-c1ccc(C(C)C)cc1Br (stereo unspecified)	
64 nM	COCCN(CCO)c1nc(C)nc2c1nnn2-c1ccc(C(C)C)cc1Br	
123 nM	CCN(c1nc(C)nc2c1nnn2-c1ccc(C(C)C)cc1Br)C(COC)COC	
100 nM	CCCCN(CC)c1nc(C)nc2c1nnn2-c1ccc(S(C)(=O)=O)cc1Br	

Ki [1]	SMILES	other results
4.3 nM	C=CCN(CCOC)c1nc(C)nc2c1nnn2-c1ccc(C(C)C)cc1Br	
20.4 nM	CCCCN(CC)c1nc(C)nc2c1nnn2-c1ccc(Br)cc1Br	
4.3 nM	CCCCN(CC)c1nc(C)nc2c1ncn2-c1ccc(C(C)C)cc1Br	
1.4 nM	CCCCN(CC)c1nc(C)nc2c1nc(C(F)(F)F)n2-c1ccc(C(C)C)cc1Br	
7.5 nM	CCC(COC)Nc1nc(C)nc2c1nnn2-c1ccc(C(C)C)cc1Br (stereo in doubt; 4y)	
2.8 nM	CCCC(CC)Nc1nc(C)nc2c1nnn2-c1ccc(C(C)C)cc1Br (stereo unspecified)	
10.6 nM	CCCCN(CC)c1nc(C)nc2c1nnn2-c1ccc(SC)cc1Br	
210 nM	COCCNc1nc(C)nc2c1ncn2-c1ccc(C(C)C)cc1Br	
5.1 nM	CCCCC(CC)Nc1nc(C)nc2c1ncn2-c1ccc(C(C)C)cc1Br (stereo unspecified)	
4.5 nM	CCCCC(CCCC)Nc1nc(C)nc2c1nnn2-c1ccc(C(C)C)cc1Br	
39.7 nM	CCOCC(COCC)Oc1nc(C)nc2c1nnn2-c1ccc(C(C)C)cc1Br	
1.5 nM	CCCCC(CC)Oc1nc(C)nc2c1nnn2-c1ccc(C(C)C)cc1Br (stereo unspecified)	
25.3 nM	CCC(CO)Nc1nc(C)nc2c1nnn2-c1ccc(C(C)C)cc1Br (stereo unspecified)	
5.2 nM	CCC(CC)Nc1nc(C)nc2c1nnn2-c1ccc(C(C)C)cc1Br	
235 nM	CCCC(Nc1nc(C)nc2c1nnn2-c1ccc(C(C)C)cc1Br)C(=O)N(C)C (stereo unspecified)	
36.7 nM	COCC(Cc1ccccc1)Nc1nc(C)nc2c1nnn2-c1ccc(C(C)C)cc1Br (stereo unspecified)	
21.3 nM	COCC(COC)N(C)c1nc(C)nc2c1nnn2-c1ccc(C(C)C)cc1Br	
38.7 nM	CCCC(CN(C)C)Nc1nc(C)nc2c1nnn2-c1ccc(C(C)C)cc1Br (stereo unspecified)	
1.9 nM	CCC(CC)Oc1nc(C)nc2c1nnn2-c1ccc(C(C)C)cc1Br	
2.2 nM	CCCCN(CC)c1cc(C)nc2c1nnn2-c1ccc(C(C)C)cc1SC	
9.4 nM	CCC(COC)Nc1nc(C)nc2c1nnn2-c1ccc(C(C)C)cc1Br (stereo in doubt; 4z)	
32.5 nM	CCCCN(CCCC)c1nc(C)nc2c1nnn2-c1ccc(C(C)C)cc1Br	
291 nM	COCCCNc1nc(C)nc2c1nnn2-c1ccc(C(C)C)cc1Br	
195 nM	COCC(C)(C)Nc1nc(C)nc2c1nnn2-c1ccc(C(C)C)cc1Br	
10.3 nM	COCC(COC)Nc1nc(C)nc2c1nnn2-c1ccc(C(C)C)cc1Br	
4.7 nM	COCCN(CCOC)c1cc(C)nc2c1nnn2-c1ccc(C(C)C)cc1Br	
48.5 nM	COCCN(Cc1cccnc1)c1nc(C)nc2c1nnn2-c1ccc(C(C)C)cc1Br	
